Measured values reported in PMC10330157 (Clinical cancer research : an official journal of the …, 2023).
“Also recorded” adds a separate entry of the source.

Experiments:
[1] = Phase 1 first-in-human trial: safety and tolerability; format: in vivo
In short: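 In an open-label, non-randomized dose escalation, the test compound was given orally once daily for 28-day cycles at 20–1,200 mg. Cohorts started as single patients, with intrapatient escalation allowed. The primary endpoints were DLT and MTD. Patients were hospitalized during ramp-up, with oral antihyperuricemic agents and hydration ≥ 72 h before the first dose plus IV hydration. AEs were counted once per patient. The safety population was all patients receiving ≥ 1 dose, analysed descriptively.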

[2] = tested on: patients with relapsed or refractory CLL/SLL; experiment: Phase 1 trial: antitumor response in patients with R/R CLL/SLL; format: in vivo, human
In short: (§1)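 Patients took the oral test compound once daily in 28-day cycles. Disease was assessed at baseline and then every 8 weeks from Cycle 3, using disease-specific scans, bone marrow biopsy/aspirate and hematologic and biochemical labs. MRD was checked in peripheral blood in patients reaching CR. ORR was reported with 95% CI, and missing data were not imputed.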

[3] = tested on: patients with other hematologic malignancies (NHL, MM, myeloid malignancy, HCL, Castleman disease); experiment: Phase 1 trial: antitumor response in patients without CLL/SLL; format: in vivo, human
In short: as §1

[4] = Clinical plasma pharmacokinetics; format: in vivo, human
In short: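 Oral test compound was given once daily at doses of 20 to 1,200 mg. Plasma levels were measured by LC-MS/MS (LLOQ 5 ng/mL). Cmax, AUC0-24h and accumulation ratio came from noncompartmental analysis.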

[5] = tested on: patients with CLL/SLL; experiment: Absolute lymphocyte count; format: in vivo, human; details: for Mean decrease in ALC: 23 patients with CLL/SLL
In short: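 Adults with R/R CLL/SLL took the test compound orally once daily in 28-day cycles. ALC was tracked from ramp-up D1 to C1D1 and to C2D1. A subset with baseline mean ALC > 25 × 10³/μL was evaluated separately.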

[6] = cited from earlier work
[7] = Castleman disease, evaluable n = 1
[8] = Myeloid malignancy (AML, MDS), evaluable n = 2
[9] = Non-CLL/SLL overall, evaluable n = 28
[10] = single oral administration, 50 mg, 1 subject
[11] = single oral administration, 100 mg, 1 subject
[12] = single oral administration, 200 mg, 2 subjects, Mean ± SD
[13] = single oral administration, 400 mg, 8 subjects, Mean ± SD
[14] = single oral administration, 600 mg, 7 subjects, Mean ± SD
[15] = single oral administration, 800 mg, 7 subjects, Mean ± SD
[16] = single oral administration, 1,000 mg, 6 subjects, Mean ± SD
[17] = single oral administration, 1,200 mg, 6 subjects, Mean ± SD

O=C(NS(=O)(=O)c1ccc(NC[C@H]2COCCO2)c([N+](=O)[O-])c1)c1ccc(N2CCN(CC3=C(c4ccc(Cl)cc4)CC4(CCC4)CC3)CC2)cc1Oc1cnc2[nH]ccc2c1 [lisaftoclax]
Grade 3 or 4 treatment-emergent increased lipase, patients ([1]; 23 patients with CLL/SLL): 13.0% | Grade 3 or 4 treatment-emergent neutropenia, patients ([1]; 23 patients with CLL/SLL): 26.1% | Treatment-related neutropenia, patients ([1]; 23 patients with CLL/SLL): 26.1% | Anemia, treatment-emergent adverse event ([1]; N = 52, Grade 3/4): 5 (9.6) no. (%) | Constipation, treatment-emergent adverse event ([1]; N = 52, Grade 3/4): 1 (1.9) no. (%) | Diarrhea, treatment-emergent adverse event ([1]; N = 52, Grade 3/4): 1 (1.9) no. (%) | Fatigue, treatment-emergent adverse event ([1]; N = 52, Grade 3/4): 1 (1.9) no. (%) | Headache, treatment-emergent adverse event ([1]; N = 52, Grade 3/4): 2 (3.8) no. (%) | Hypokalemia, treatment-emergent adverse event ([1]; N = 52, Grade 3/4): 1 (1.9) no. (%) | Nausea, treatment-emergent adverse event ([1]; N = 52, Grade 3/4): 2 (3.8) no. (%) | Neutropenia, treatment-emergent adverse event ([1]; N = 52, Grade 3/4): 11 (21.2) no. (%) | Peripheral edema, treatment-emergent adverse event ([1]; N = 52, Grade 3/4): 2 (3.8) no. (%) | Thrombocytopenia, treatment-emergent adverse event ([1]; N = 52, Grade 3/4): 7 (13.5) no. (%) | Anemia, treatment-emergent adverse event ([1]; N = 52, any grade): 15 (28.8) no. (%) | Arthralgia, treatment-emergent adverse event ([1]; N = 52, any grade): 8 (15.4) no. (%) | Constipation, treatment-emergent adverse event ([1]; N = 52, any grade): 13 (25.0) no. (%) | Diarrhea, treatment-emergent adverse event ([1]; N = 52, any grade): 25 (48.1) no. (%) | Fatigue, treatment-emergent adverse event ([1]; N = 52, any grade): 18 (34.6) no. (%) | Headache, treatment-emergent adverse event ([1]; N = 52, any grade): 11 (21.2) no. (%) | Hypokalemia, treatment-emergent adverse event ([1]; N = 52, any grade): 9 (17.3) no. (%) | Nausea, treatment-emergent adverse event ([1]; N = 52, any grade): 16 (30.8) no. (%) | Neutropenia, treatment-emergent adverse event ([1]; N = 52, any grade): 14 (26.9) no. (%) | Peripheral edema, treatment-emergent adverse event ([1]; N = 52, any grade): 9 (17.3) no. (%) | Thrombocytopenia, treatment-emergent adverse event ([1]; N = 52, any grade): 15 (28.8) no. (%) | Vomiting, treatment-emergent adverse event ([1]; N = 52, any grade): 12 (23.1) no. (%) | Tumor lysis syndrome (TLS), clinical or laboratory ([1]; daily dose ramp-up, doses up to 1,200 mg): no evidence of tumor lysis syndrome; also recorded: no evidence of clinical or laboratory TLS; also recorded: no patient with CLL/SLL in this study has experienced TLS; also recorded: no clinical or laboratory evidence of TLS | Dose-limiting toxicity (DLT) ([1]; doses of up to 1,200 mg): not reached; also recorded: no dose-limiting toxicities | Changes in platelet counts ([1]; in contrast to navitoclax): did not elicit clinically significant changes in platelet counts | Neutropenic sequelae, such as fever and infection ([1]; in vivo): not observed | Maximum tolerated dose (MTD) ([1]; oral once daily, 20 mg to 1,200 mg, 52 patients): not reached | ORR in patients with BTKi-intolerant disease ([2]; 4 out of 5 evaluable patients): 80.0% | Best response MR ([2]; CLL/SLL, evaluable n = 22): 0 (0) no. (%) | Best response PD ([2]; CLL/SLL, evaluable n = 22): 0 (0) no. (%) | Best response PR ([2]; CLL/SLL, evaluable n = 22): 14 (63.6) no. (%) | Best response SD ([2]; CLL/SLL, evaluable n = 22): 8 (36.4) no. (%) | ORR ([2]; CLL/SLL, evaluable n = 22): 14 (63.6) no. (%) | PR (ORR) in patients with del(17p)/TP53 mutation ([2]; CLL/SLL, 2/3): 66.7% | PR in patients with IGHV unmutated ([2]; CLL/SLL, 8/10): 80.0% | Patients with ≥ 70% reductions in nodal and/or splenic size ([2]; CLL/SLL, 9 of 21 patients): 42.9% | Patients achieving PR among 4 patients who relapsed to prior BTKi ([2]; after 2 cycles of treatment): 1 patient | Complete response (CR) ([2]; all patients): No patient experienced a CR | Median time to response ([2]; patients with R/R CLL/SLL): 2 (range, 2-8) cycles | Clinical benefit, patients ([3]; 28 evaluable patients without CLL/SLL): 50.0% | Best response MR [3, 7]: 0 (0) no. (%) | Best response PD [3, 7]: 0 (0) no. (%) | Best response PR [3, 7]: 0 (0) no. (%) | Best response SD [3, 7]: 1 (100.0) no. (%) | Clinical benefit rate [3, 7]: 1 (100.0) no. (%) | ORR [3, 7]: 0 (0) no. (%) | Best response MR ([3]; HCL, evaluable n = 1): 0 (0) no. (%) | Best response PD ([3]; HCL, evaluable n = 1): 0 (0) no. (%) | Best response PR ([3]; HCL, evaluable n = 1): 0 (0) no. (%) | Best response SD ([3]; HCL, evaluable n = 1): 1 (100.0) no. (%) | Clinical benefit rate ([3]; HCL, evaluable n = 1): 1 (100.0) no. (%) | ORR ([3]; HCL, evaluable n = 1): 0 (0) no. (%) | Best response PD ([3]; MM, evaluable n = 11): 7 (63.6) no. (%) | Best response SD ([3]; MM, evaluable n = 11): 2 (18.2) no. (%) | Clinical benefit rate ([3]; MM, evaluable n = 11): 4 (36.4) no. (%) | ORR ([3]; MM, evaluable n = 11): 1 (9.1) no. (%) | Best response MR [3, 8]: 0 (0) no. (%) | Best response PD [3, 8]: 2 (100.0) no. (%) | Best response PR [3, 8]: 0 (0) no. (%) | Best response SD [3, 8]: 0 (0) no. (%) | Clinical benefit rate [3, 8]: 0 (0) no. (%) | ORR [3, 8]: 0 (0) no. (%) | Best response PD ([3]; NHL, evaluable n = 13): 5 (38.5) no. (%) | Best response PR ([3]; NHL, evaluable n = 13): 0 (0) no. (%) | Best response SD ([3]; NHL, evaluable n = 13): 7 (53.8) no. (%) | Clinical benefit rate ([3]; NHL, evaluable n = 13): 8 (61.5) no. (%) | ORR ([3]; NHL, evaluable n = 13): 0 (0) no. (%) | Best response MR [3, 9]: 2 (7.1) no. (%) | Best response PD [3, 9]: 14 (50.0) no. (%) | Best response PR [3, 9]: 1 (3.6) no. (%) | Best response SD [3, 9]: 11 (39.3) no. (%) | Clinical benefit rate [3, 9]: 14 (50.0) no. (%) | ORR [3, 9]: 1 (3.6) no. (%) | Steady-state mean (CV%) AUC0-24h ([4]; 400 mg): 10,130 (40%) ng•h/mL | Steady-state mean (CV%) Cmax ([4]; 400 mg): 981 (43%) ng/mL | Accumulation ratio ([4]; multiple oral daily dosing): approximately 1 | AUC0-24 [4, 10]: 261 ng·h/mL | Cmax [4, 10]: 39.1 ng/mL | T1/2 [4, 10]: 2.84 h | Tmax [4, 10]: 3 h | AUC0-24 [4, 11]: 1800 ng·h/mL | Cmax [4, 11]: 229 ng/mL | T1/2 [4, 11]: 3.85 h | Tmax [4, 11]: 6 h | AUC0-24 [4, 12]: 2410 ± 370 ng·h/mL | Cmax [4, 12]: 294 ± 4 ng/mL | T1/2 [4, 12]: 3.84 ± 0.16 h | Tmax ([4]; single oral administration, 200 mg, 2 subjects, Median (range)): 4 (4~4) h | AUC0-24 [4, 13]: 6850 ± 2910 ng·h/mL | Cmax [4, 13]: 822 ± 334 ng/mL | T1/2 [4, 13]: 4.43 ± 0.57 h | Tmax ([4]; single oral administration, 400 mg, 8 subjects, Median (range)): 6 (4~8) h | AUC0-24 [4, 14]: 7810 ± 2840 ng·h/mL | Cmax [4, 14]: 761 ± 298 ng/mL | T1/2 [4, 14]: 4.68 ± 1.03 h | Tmax ([4]; single oral administration, 600 mg, 7 subjects, Median (range)): 6 (4~8) h | AUC0-24 [4, 15]: 7250 ± 2240 ng·h/mL | Cmax [4, 15]: 982 ± 384 ng/mL | T1/2 [4, 15]: 4.34 ± 0.53 h | Tmax ([4]; single oral administration, 800 mg, 7 subjects, Median (range)): 4 (4~6) h | AUC0-24 [4, 16]: 18300 ± 13100 ng·h/mL | Cmax [4, 16]: 1690 ± 1220 ng/mL | T1/2 [4, 16]: 6.10 ± 1.52 h | Tmax ([4]; single oral administration, 1,000 mg, 6 subjects, Median (range)): 8 (6~8) h | AUC0-24 [4, 17]: 12300 ± 4820 ng·h/mL | Cmax [4, 17]: 1200 ± 480 ng/mL | T1/2 [4, 17]: 4.86 ± 1.01 h | Tmax ([4]; single oral administration, 1,200 mg, 6 subjects, Median (range)): 6 (3~8) h | Median time to 50% ALC reduction ([5]; 5 patients with higher risk of TLS): 3 (range, 2-4) days | Mean decrease in ALC ([5]; from ramp-up D1 to C1D1): 69.4% | Mean decrease in ALC ([5]; from ramp-up Day 1 to C2D1 (completion of first cycle)): 92.8%

CC1(C)CCC(CN2CCN(c3ccc(C(=O)NS(=O)(=O)c4ccc(NCC5CCOCC5)c([N+](=O)[O-])c4)c(Oc4cnc5[nH]ccc5c4)c3)CC2)=C(c2ccc(Cl)cc2)C1 [venetoclax]
Patients with grade 3/4 neutropenia who may require G-CSF support or dose reductions [6]: ~ 75% | Recipients experiencing infection [6]: 72% | Grade ≥ 2 diarrhea, recipients ([6]; real-world-evidence studies): up to 18% | Grade ≥ 3 neutropenia, recipients ([6]; real-world-evidence studies): up to 47% | Grade ≥ 3 neutropenic fever, recipients ([6]; real-world-evidence studies): up to 13% | Grade ≥ 3 thrombocytopenia, recipients ([6]; real-world-evidence studies): up to 36% | TLS, recipients ([6]; real-world-evidence studies): up to 13.4%
